The species entered for data set [1] is Homo sapiens. Nature of the data set: Selectivity index, ratio of CC50 for human HEK293T cells transfected with DYRK1A co-tranfected with Renilla plasmid, pGL3-NFAT and NFATc1 assessed as reduction in luciferase activity by measuring cell number to EC50 for human DYRK1A transfected in HEK293T cells co-transfected with Renilla plasmid, pGL3-NFAT and NFATc1 assessed as derepression of NFAT-dependent luciferase activity measured after 48 hrs by luciferase assay. In kind it is cell-based. The method, boiled down: (§1)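 HEK293T cells transfected with PEI using DYRK1A, Renilla plasmid, IL-2-based pGL3-NFAT firefly reporter and NFATc1. Next day the same transfected population was split into 96-well plates; 6 h later cells were treated for 48 h (11-point dose curve, n = 4), then lysed. EC50 from firefly/Renilla ratio, 4-parameter agonist fit. CC50 from loss of constitutive Renilla signal, 4-parameter inhibitor fit.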

Data set [2] deals with T1, Dual specificity tyrosine-phosphorylation-regulated kinase 1A (Homo sapiens, UniProt Q13627). Nature of the data set: Binding affinity to wild-type human partial length DYRK1A (H129 to S509 residues) expressed in mammalian expression system by Kinomescan method. The method, boiled down: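 Kd measured in a KdELECT binding assay using an 11-point, 3-fold dilution series with three DMSO control points.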

Data set [3] concerns the target Maternal embryonic leucine zipper kinase (Homo sapiens, UniProt Q14680). Briefly: Binding affinity to wild-type human full length MELK (M1 to V651 residues) expressed in bacterial expression system by Kinomescan method.
Data set [4] deals with HEK-293T. Briefly: (§2) Cytotoxicity against human HEK293T cells transfected with DYRK1A co-tranfected with Renilla plasmid, pGL3-NFAT and NFATc1 assessed as reduction in luciferase activity by measuring cell number. Format: cell-based. The following applies: hek-293t. The method, boiled down:
as §1

Data set [5] deals with T1, Dual specificity tyrosine-phosphorylation-regulated kinase 1A. Briefly: Inhibition of human DYRK1A transfected in HEK293T cells co-transfected with Renilla plasmid, pGL3-NFAT and NFATc1 assessed as derepression of NFAT-dependent luciferase activity measured after 48 hrs by luciferase assay. In kind it is cell-based, HEK-293T. The method, boiled down:
as §1

A short description of data set [6]: Apparent permeability in human Caco2 cells measured after 2 hrs by LC-MS/MS analysis. Format: ADME, cell-based, Caco-2. As to conditions: for Papp at 2 h: Caco-2. An outline of the steps:
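Caco-2 monolayers grown on polycarbonate filter inserts (5 × 10⁵ cells/well seeded) and differentiated 21 ± 4 days. Transport run in HBSS with 25 mM HEPES, pH 7.4, 37 °C; compound added donor side. Receiver sampled over 2 h, donor at 0 and 2 h; LC-MS/MS with internal standard. Papp = (dC_rec/dt)/(A × C0,donor) × 10^6.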

Data set [7] can be described thus: Cytotoxicity against mouse R7T1 cells assessed as reduction in cell viability measured after 48 hrs by Hoechst 33342 staining based analysis. The method, boiled down:
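Mouse R7T1 β-cells cultured in high-glucose DMEM with 10% FBS, doxycycline and pyruvate, plated at 25,000 cells/well. Treated in quadruplicate 6 h later (0.169–10,000 nM) for 48 h. Cells fixed in paraformaldehyde and stained with 4 μM Hoechst 33342; nuclei counted by high-content imaging.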

Data set [8] is described as follows: Half life in mouse liver microsomes at 1 uM preincubated for 10 mins followed by NADPH addition and measured up to 40 mins by LC-MS/MS analysis. Format: ADME, Microsome. An outline of the steps:
(§3)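 Human or mouse liver microsomes, each run separately, in 100 mM KxPO4 pH 7.4 with 10 mM MgCl2 and 1 μM test compound. Pre-incubated 10 min at 37 °C, then started with 1 mM NADPH. Quenched in acetonitrile stop solution at 0, 10, 20 and 40 min, centrifuged, diluted and analysed by LC-MS/MS.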
A general note: Microsomes from liver hold many membrane-bound enzymes, among them those of drug oxidation.

Data set [9] is described as follows: as §2. In kind it is cell-based, HEK-293T. The method, boiled down: as §1
Data set [10] in a line: Selectivity index, ratio of CC50 for mouse R7T1 cells assessed as reduction in cell viability measured after 48 hrs by Hoechst 33342 staining based analysis to MEC for inhibition of DYRK1A in human pancreatic islets assessed as induction of pancreatic beta-cells replication measured after 48 hrs by Hoechst 33342 staining based analysis.
The target in data set [11] is T1, Dual specificity tyrosine-phosphorylation-regulated kinase 1A. Briefly: Inhibition of DYRK1A in human pancreatic islets assessed as induction of pancreatic beta-cells replication measured after 48 hrs by Hoechst 33342 staining based analysis. An outline of the steps: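 Human islets (85-95% purity) rested 12 h in low-glucose DMEM with 10% FBS and 20 nM exendin-4. Dispersed to single cells and plated on 804G-conditioned-matrix 384-well plates for 48 h. Treated 48 h, then fixed with 4% PFA. Stained with anti-insulin, anti-Ki-67 and 4 μM Hoechst 33342; Ki67+Insulin+/Insulin+ scored by high-content imaging against per-plate cutoffs.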

The nature of data set [12]: Half life in human liver microsomes at 1 uM preincubated for 10 mins followed by NADPH addition and measured up to 40 mins by LC-MS/MS analysis. Format: ADME, Microsome. The method, boiled down:
as §3

Data set [13] has as its target AURKB (Aurora kinase B) (Homo sapiens, UniProt Q96GD4). Briefly: Inhibition of AURKB in human HEK293T cells assessed as reduction in cell viability at 40 nM measured after 48 hrs relative to control. Format: cell-based, HEK-293T. An outline of the steps:
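Cells were exposed to the Aurora inhibitor at 40 nM, alone or combined with a second DYRK1A inhibitor at 30, 90 or 270 nM, for 48 h. They were then fixed, stained and counted. Cell number is given as a percentage of untreated wells, with n = 4-16 and error bars as standard deviation.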

Molecules are shown by their SMILES.

Maternal embryonic leucine zipper kinase, sequence (Q14680 whole entry, the tested form may be a part): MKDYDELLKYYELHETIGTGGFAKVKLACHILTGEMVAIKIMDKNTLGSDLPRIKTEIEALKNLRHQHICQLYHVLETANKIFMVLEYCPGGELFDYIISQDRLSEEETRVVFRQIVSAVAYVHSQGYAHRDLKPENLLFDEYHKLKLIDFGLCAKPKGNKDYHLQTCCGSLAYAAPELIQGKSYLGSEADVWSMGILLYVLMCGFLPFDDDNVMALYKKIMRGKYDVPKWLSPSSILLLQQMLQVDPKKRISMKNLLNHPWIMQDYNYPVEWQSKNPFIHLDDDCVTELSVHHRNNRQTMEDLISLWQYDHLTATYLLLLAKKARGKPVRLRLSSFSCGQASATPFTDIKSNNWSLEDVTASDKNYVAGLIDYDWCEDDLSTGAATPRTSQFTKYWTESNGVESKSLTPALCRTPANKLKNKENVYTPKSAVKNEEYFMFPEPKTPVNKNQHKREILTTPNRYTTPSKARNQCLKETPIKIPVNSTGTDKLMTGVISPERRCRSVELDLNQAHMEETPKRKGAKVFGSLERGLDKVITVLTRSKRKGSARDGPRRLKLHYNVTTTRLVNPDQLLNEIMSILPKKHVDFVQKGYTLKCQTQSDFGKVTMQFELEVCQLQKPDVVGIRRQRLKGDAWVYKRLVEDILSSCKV
AURKB (Aurora kinase B), sequence (Q96GD4 whole entry): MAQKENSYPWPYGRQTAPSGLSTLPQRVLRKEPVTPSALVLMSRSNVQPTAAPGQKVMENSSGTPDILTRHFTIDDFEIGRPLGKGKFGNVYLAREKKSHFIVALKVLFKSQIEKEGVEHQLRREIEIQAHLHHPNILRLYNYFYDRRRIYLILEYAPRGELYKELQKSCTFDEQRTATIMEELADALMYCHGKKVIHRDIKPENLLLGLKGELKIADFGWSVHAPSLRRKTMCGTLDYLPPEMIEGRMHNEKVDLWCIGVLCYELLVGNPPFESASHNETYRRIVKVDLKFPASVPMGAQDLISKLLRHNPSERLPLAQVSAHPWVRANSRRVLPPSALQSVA

With `CCCCNC(=O)c1cnc2ccc(-c3cc(Cl)c(O)c(Cl)c3)nc2c1N[C@H]1CC[C@H](CN(C)C)CC1`, the Ratio CC50/EC50 in [1] stood at 17. Further, the Kd in data set [2] is 0.075 nM; in [3], 12 nM. For the same compound, the CC50 in data set [4] was 51 nM. For the same compound, the EC50 in [5] worked out at 3 nM.
`CCCCNC(=O)c1cnc2ccc(-c3cc(Cl)c(O)c(Cl)c3)nc2c1N[C@H]1CC[C@H](C(=O)N2CCOCC2)CC1`: the Papp in data set [6] (caco-2, 2 h) worked out at 9.1 ×10⁻⁶ cm/s. Also, the Ratio CC50/EC50 in [1] amounted to 38. Besides, the 50% cytotoxic concentration (CC50) in data set [7] came out at 2440 nM; in data set [9], 2120 nM. In addition, the t1/2 in data set [8] was > 159 min; in data set [12] it was 95 min. The EC50 in data set [5] was found to be 56 nM. In addition, in [10], the “Selectivity Index” value came out at 39. Besides, the MEC in [11] amounted to 63 nM.
Take `CCCCNC(=O)c1cnc2ccc(-c3cc(Cl)c(O)c(Cl)c3)nc2c1N[C@H]1CC[C@H](C(N)=O)CC1`: the Ratio CC50/EC50 in [1] was 39. Further, the 50% cytotoxic concentration (CC50) in [7] was determined as 1790 nM; in [4], 6850 nM. Moreover, the EC50 in data set [5] came to 175 nM. Moreover, in data set [10], the “Selectivity Index” value is given as 14. Also, in data set [11], the MEC came to 125 nM.
Take `CCN(CCO)CCCOc1ccc2c(Nc3cc(CC(=O)Nc4cccc(F)c4)[nH]n3)ncnc2c1` [DEFOSBARASERTIB]: the inhibition at 48 h, 0.04 µM in data set [13] stood at 41%.
With `CCOC(=O)c1cnc2ccc(-c3cc(Cl)c(O)c(Cl)c3)nc2c1NC1CCN(C)CC1`, the Papp at 2 h in data set [6] is 4.6 ×10⁻⁶ cm/s. Further, the Ratio CC50/EC50 in data set [1] amounted to 170. In addition, the CC50 in data set [7] worked out at 387 nM; in data set [4] it was 1020 nM. Besides, the t1/2 in [8] is 129 min; in data set [12], > 159 min. The EC50 in data set [5] was found to be 6 nM. Also, the “Selectivity Index” value in data set [10] is 117. In [11], the MEC is 3.3 nM.
As to `CCOC(=O)c1cnc2ccc(-c3cc(Cl)c(O)c(Cl)c3)nc2c1N[C@H]1CC[C@H](CN)CC1`, the Ratio CC50/EC50 in data set [1] stood at 20. Moreover, the equilibrium dissociation constant (Kd) was found to be 0.22 nM in data set [2] and 9 nM in [3]. The CC50 in [4] is 165 nM. Moreover, the EC50 in [5] came to 8 nM.
For `CCOC(=O)c1cnc2ccc(-c3cc(Cl)c(O)c(Cl)c3)nc2c1N[C@H]1CC[C@H](CC(N)=O)CC1`, in [6], the Papp at 2 h came to 0.01 ×10⁻⁶ cm/s. Also, the Ratio CC50/EC50 in [1] came to 44. Further, the CC50 in data set [7] stood at 1390 nM; in [9], 1890 nM. Further, the figures for the t1/2 in data set [8] and in data set [12] were > 159 min and 28 min, respectively. The EC50 in data set [5] is 43 nM. Also, the “Selectivity Index” value in data set [10] was determined as 22. Moreover, the MEC in [11] was found to be 63 nM.
In the case of `CCOC(=O)c1cnc2ccc(-c3cc(Cl)c(O)c(Cl)c3)nc2c1N[C@H]1CC[C@H](CN(C)C)CC1`, the Ratio CC50/EC50 in data set [1] came to 26. Besides, the Kd was 0.16 nM in data set [2] and 11 nM in [3]. Moreover, the half-maximal cytotoxic concentration (CC50) in data set [4] was 186 nM. For the same compound, the concentration for a half-maximal effect (EC50) in data set [5] stood at 7 nM.
Consider `CCNC(=O)c1cnc2ccc(-c3ccnc(N)c3)nc2c1N[C@H]1CC[C@H](CN(C)C)CC1`, for which, in data set [1], the Ratio CC50/EC50 is > 216. Also, the CC50 in data set [7] was 330 nM; in data set [4] it was > 10000 nM. The EC50 in data set [5] was found to be 46 nM. Moreover, the MEC in data set [11] was > 500 nM.
Regarding `O=C(O)c1ccc(Nc2ncc3c(n2)-c2ccc(Cl)cc2C(c2c(F)cccc2F)=NC3)cc1` [MLN-8054], the inhibition at 48 h, 0.04 µM in [13] is 22%.
For the compound `CCOC(=O)c1cnc2ccc(-c3cc(Cl)c(O)c(Cl)c3)nc2c1N[C@H]1CC[C@H](C(=O)N(C)C)CC1`, in [6], the apparent permeability (Papp) at 2 h came out at 0.12 ×10⁻⁶ cm/s. Also, the Ratio CC50/EC50 in data set [1] came to 119. Besides, the 50% cytotoxic concentration (CC50) in data set [7] worked out at 2810 nM; in [4], 5900 nM. For the same compound, the t1/2 in data set [8] and in data set [12] was > 159 min throughout. In addition, the Kd came to 0.6 nM in [2] and 13 nM in [3]. Besides, in data set [5], the EC50 is 50 nM. The “Selectivity Index” value in data set [10] was 91. In addition, the MEC in [11] stood at 31 nM.
Turning to `CN(C)C[C@H]1CC[C@H](Nc2c(C#N)cnc3ccc(-c4cc(Cl)c(O)c(Cl)c4)nc23)CC1`, the Ratio CC50/EC50 in data set [1] was > 220. Besides, the CC50 in data set [7] was 160 nM; in data set [4], > 10000 nM. Besides, in data set [5], the EC50 turned out to be 45 nM. Besides, the “Selectivity Index” value in data set [10] was 16. In addition, in [11], the MEC came out at 10 nM.
`CCOC(=O)c1cnc2ccc(-c3ccnc(N)c3)nc2c1N[C@H]1CC[C@H](CN2CCOCC2)CC1`: the apparent permeability coefficient (Papp) at 2 h in data set [6] came to 2.7 ×10⁻⁶ cm/s. Besides, the Ratio CC50/EC50 in [1] came out at 79. Further, the CC50 was 856 nM in data set [7] and 2960 nM in data set [9]. Besides, the t1/2 in [8] is reported as 15 min; in data set [12], 37 min. The EC50 in data set [5] worked out at 37 nM. The “Selectivity Index” value in data set [10] stood at 259. Also, the MEC in [11] worked out at 3.3 nM.
Turning to `CCOC(=O)c1cnc2ccc(-c3cc(Cl)c(O)c(Cl)c3)nc2c1N[C@H]1CC[C@H](CNC(C)=O)CC1`, the Ratio CC50/EC50 in [1] came to 217. Also, the figures for the CC50 in data set [7] and in data set [4] were 1020 nM and 3340 nM, respectively. Further, the EC50 in [5] came to 15 nM. In data set [10], the “Selectivity Index” value was 15. Also, in data set [11], the MEC stood at 68 nM.
Regarding `CCOC(=O)c1cnc2ccc(-c3cc(C)c(O)c(C)c3)nc2c1N[C@H]1CC[C@H](CN(C)C)CC1`, the Ratio CC50/EC50 in data set [1] is > 842. Besides, the CC50 in [7] and in data set [4] was > 10000 nM in each case. Further, the EC50 in [5] is 12 nM. In addition, the “Selectivity Index” value in data set [10] was >40. Moreover, the MEC in data set [11] was 250 nM.
In the case of `CC(=O)NC[C@H]1CC[C@H](Nc2c(CO)cnc3ccc(-c4cc(Cl)c(O)c(Cl)c4)nc23)CC1`, in data set [1], the Ratio CC50/EC50 came out at 71. Moreover, the CC50 in data set [7] amounted to 1710 nM; in data set [4] it was 1140 nM. The concentration for a half-maximal effect (EC50) in data set [5] turned out to be 16 nM. For the same compound, the “Selectivity Index” value in data set [10] is 3.4. Also, the MEC in data set [11] is 500 nM.

By Kd is commonly meant the concentration at which binding is half-saturated. Low values mean tighter binding, high ones weaker binding. A word on the CC50: it is the concentration that lowers cell viability or growth by half. One may read the EC50 as the concentration giving half of the maximal effect. What is called Papp is the rate of passage across a membrane or cell layer, normalised by area and donor concentration. One may read the inhibition as how much of the control response was suppressed.

(Values after ChEMBL document CHEMBL4609986 (Bioorg Med Chem, 2020).)
